{"data": "Measurements pooled from the literature", "target": "Serine/threonine-protein kinase MARK1 (MARK1, Homo sapiens, UniProt Q9P0L2)", "note": "Lines come from different studies, so protocols differ."}
{"Structure (SMILES)": "COc1ncccc1-c1cnn2ccc(N3CCN(C(=O)OC(C)C)CC3)nc12", "test": "binding, competition with immobilised ligand", "setting": "1 µM", "measurement": "remaining binding", "value": "100%"}
{"Structure (SMILES)": "N#CC1(c2ccccn2)CCN(Cc2cc(C(=O)O)c(=O)n3ccccc23)CC1", "test": "cell-free assay, competition with immobilised ligand", "setting": "1 µM", "measurement": "remaining binding", "value": "94%"}
{"Structure (SMILES)": "O=c1[nH]c2ccccc2n1C1CCN(Cc2ccc(-c3[nH]c4cc5ncnc5cc4nc3-c3ccccc3)cc2)CC1", "test": "cell-free assay", "setting": "0.5 µM", "measurement": "remaining signal", "value": "104%"}
{"Structure (SMILES)": "C#Cc1n[nH]c2c(-c3cn([C@@H](C)c4ccccn4)c(=O)[nH]c3=O)cc(F)cc12", "test": "enzyme activity, inhibitor", "setting": "0.1 µM", "measurement": "inhibition", "value": "4.9%"}
{"Structure (SMILES)": "COc1cc(Nc2ncc(F)c(Nc3ccc4c(n3)NC(=O)C(C)(C)O4)n2)cc(OC)c1OC", "test": "binding, competition with immobilised ligand", "setting": "10 µM", "measurement": "inhibition", "value": "94%"}
{"Structure (SMILES)": "Cn1cc(-c2cccc(N3CCc4c(sc5c4CC(C)(C)C5)C3=O)c2CO)cc(Nc2ccncn2)c1=O", "test": "enzyme activity, inhibitor", "setting": "1 µM", "measurement": "inhibition", "value": "1%"}
{"Structure (SMILES)": "CC(C)(C)c1cc(C=C(C#N)C#N)cc(Br)c1O", "test": "enzyme activity, inhibitor", "setting": "0.5 µM", "measurement": "remaining activity", "value": "98.8%"}
{"Structure (SMILES)": "Cn1cncc1[C@@](O)(COc1ccc(C#N)cc1-c1ccc(OC(F)(F)F)cc1)c1ccc(C#N)cc1", "test": "cell-free assay, competition with immobilised ligand", "setting": "1 µM", "measurement": "remaining binding", "value": "100%"}
{"Structure (SMILES)": "Cn1cc(-c2cc(F)cc(N3CCn4c(cc5c4CCCC5)C3=O)c2CO)cc(Nc2ccc(N3CCN(C4COC4)CC3)cn2)c1=O", "test": "enzyme activity, inhibitor", "setting": "0.1 µM", "measurement": "inhibition", "value": "10%"}
{"Structure (SMILES)": "Cc1nn(C)cc1-c1nc2c(N3CCN(Cc4ccc(Cl)cc4)CC3)c(Cl)cnc2[nH]1", "test": "binding, competition with immobilised ligand", "setting": "1 µM", "measurement": "remaining binding", "value": "78%"}
{"Structure (SMILES)": "Nc1ncc(-c2nc(N3CCOCC3)nc(N3CCOCC3)n2)c(C(F)F)n1", "test": "binding, competition with immobilised ligand", "setting": "10 µM", "measurement": "remaining binding", "value": "88%"}
{"Structure (SMILES)": "C#Cc1n[nH]c2c(-c3cn([C@@H](C)c4ccccc4)c(=O)[nH]c3=O)cc(F)cc12", "test": "enzyme activity, inhibitor", "setting": "0.1 µM", "measurement": "inhibition", "value": "4.1%"}
